The values that follow come from ChEMBL document CHEMBL1149469, “Hit-to-Lead studies: the discovery of potent, orally bioavailable thiazolopyrimidine CXCR2 receptor antagonists” (Bioorg Med Chem Lett, 2006).

The target in data set [1] is T1, C-X-C chemokine receptor type 2 (Homo sapiens) (UniProt P25025).
T1 sequence (whole entry): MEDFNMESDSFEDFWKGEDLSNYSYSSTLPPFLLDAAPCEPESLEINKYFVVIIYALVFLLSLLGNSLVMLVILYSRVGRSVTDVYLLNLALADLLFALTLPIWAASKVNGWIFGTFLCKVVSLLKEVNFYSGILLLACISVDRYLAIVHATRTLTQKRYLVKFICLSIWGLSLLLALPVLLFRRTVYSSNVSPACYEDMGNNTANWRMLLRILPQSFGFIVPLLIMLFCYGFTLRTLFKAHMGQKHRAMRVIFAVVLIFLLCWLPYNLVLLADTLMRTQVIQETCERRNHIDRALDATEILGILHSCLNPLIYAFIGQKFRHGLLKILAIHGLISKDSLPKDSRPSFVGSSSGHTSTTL
Kind of data set: Inhibition of CXCR2 at 10 uM.

The nature of data set [2]: Half life in iv dosed rat. It is filed as ADME, organism-based. The note with it: in vivo.
The nature of data set [3]: Clearance in iv dosed rat. Format: ADME, organism-based. The note with it: in vivo.
Data set [4] can be described thus: Volume of distribution in iv dosed rat. Format: ADME, organism-based. The following applies: in vivo, read-out: Vdss.
Data set [5] has as its target T2, C-X-C chemokine receptor type 2 (Homo sapiens, UniProt P25025).
T2 sequence (P25025 whole entry): T1 sequence (whole entry)
Kind of data set: Displacement of [125I]IL8 from human recombinant CXCR2 expressed in HEK293 membranes by SPA. In outline:
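Human recombinant CXCR2 in HEK293 cell membranes, screened by scintillation proximity assay at the HTS stage. SPA actives were then validated in a conventional filter-wash [125I]IL8 binding assay on hrCXCR2.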

Data set [6] can be described thus: Clearance in human liver microsome. It is filed as ADME. The following applies: liver microsomes. Background: Microsomes from liver hold many membrane-bound enzymes, among them those of drug oxidation.
Data set [7] has as its target T3, Interleukin-8 receptors, CXCR1/CXCR2 (Homo sapiens, UniProt P25025+P25024).
T3 sequence (P25025 whole entry): T1 sequence (whole entry)
T3 sequence (P25024 whole entry): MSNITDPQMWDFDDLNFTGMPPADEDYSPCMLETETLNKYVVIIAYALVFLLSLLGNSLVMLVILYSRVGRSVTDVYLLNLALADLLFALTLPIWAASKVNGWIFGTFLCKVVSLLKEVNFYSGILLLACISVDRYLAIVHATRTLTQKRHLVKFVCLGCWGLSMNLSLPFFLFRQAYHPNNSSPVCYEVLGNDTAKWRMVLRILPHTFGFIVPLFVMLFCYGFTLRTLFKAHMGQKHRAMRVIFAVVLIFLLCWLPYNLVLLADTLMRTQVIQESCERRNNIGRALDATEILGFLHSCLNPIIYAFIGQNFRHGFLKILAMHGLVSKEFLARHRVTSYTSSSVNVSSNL
The experiment in a line: Inhibition of GROalpha-stimulated intracellular calcium mobilisation in human neutrophils by FLIPR. Format: functional, cell-based.

Data set [8] is described as follows: Distribution coefficient of the compound, log D. It is filed as physicochemical. The following applies: octanol/water.
A short description of data set [9]: Oral bioavailability in rat. It is filed as ADME, organism-based. The note with it: in vivo.
Data set [10] can be described thus: Protein binding in plasma. It is filed as ADME, cell-free. The note with it: human, read-out: PPB (converted).

Usually inhibition stands for the change of the read-out against control, counted positive when it falls. A high value points to a response far below the control. In general, half-life refers to the time needed for the level to fall by half in the phase considered. The term clearance denotes a measure of how efficiently the substance is removed, as volume per time. A lower clearance goes with inefficient removal. As usually defined, the IC50 is the concentration needed to halve the response being measured. As usually defined, the microsomal CLint is a measure of how fast metabolising enzymes remove a compound, apart from limits set by blood flow. In general, logD refers to the decadic logarithm of the distribution of all forms, ionised or not, between an organic phase and buffer at a given pH. A word on the bioavailability: it is the share of a dose that reaches the circulation, judged against a reference dose that is usually intravenous.

Molecules are shown by their SMILES.

As for `CCCCCSc1nc(NCCCO)c2sc(N)nc2n1`, the inhibition in data set [1] is less than 50%.

Molecule `CCCCCSc1nc(O)c2sc(Br)nc2n1` showed an inhibition in data set [1] of less than 50%.

In turn, `Nc1nc2nc(SCc3ccccc3)nc(Cl)c2s1` displayed an inhibition in [1] of less than 50%.

Consider `Nc1nc2nc(SCc3cccc(F)c3F)nc(Cl)c2s1`, for which, in data set [1], the inhibition is less than 50%.

In turn, `CC[C@H](CO)Nc1nc(SCc2ccccc2)nc2nc(N)sc12` showed a half-life in data set [2] of 1 h. Further, the clearance in data set [3] was 40 mL/min/kg. Moreover, the Vd in data set [4] was found to be 2.2 L/kg. The IC50 in data set [5] was found to be 0.12 µM. Besides, the microsomal CLint in data set [6] turned out to be 6 µL/min/mg.

As to `CC[C@H](CO)Nc1nc(SCc2cccc(Oc3ccccc3)c2)nc2nc(N)sc12`, the IC50 in [5] worked out at 0.35 µM.

In the case of `CCCCCSc1nc(O)c2sc(N)nc2n1`, the IC50 in [7] was found to be 2 µM; in data set [5] it was 10 µM. Besides, the logD in data set [8] came out at 2.9. This molecule displayed a microsomal CLint in data set [6] of 18 µL/min/mg.

On to `CSc1nc(O)c2sc(N)nc2n1`, for which the inhibition in data set [1] was less than 50%.

Turning to `Nc1nc2nc(SCc3ccccc3)nc(N)c2s1`, the half-inhibitory concentration (IC50) in data set [5] is 10 µM.

As for `Nc1nc2nc(SCc3ccccc3)[nH]c(=O)c2s1`, the IC50 in data set [5] came out at 1.3 µM. This molecule also displayed a microsomal CLint in data set [6] of less than 3 µL/min/mg.

In data set [1], `CCCCCSc1nc(Cl)c2sc(N)nc2n1` registered an inhibition of less than 50%.

Consider `CCCCCSc1nc(N(CC)CC)c2sc(N)nc2n1`, for which, in [1], the inhibition was less than 50%.

Take `CCCCCSc1nc2ncsc2c(=O)[nH]1`: the IC50 in data set [5] stood at 10 µM.

Turning to `CC[C@@H](CO)Nc1nc(SCc2ccccc2)nc2nc(N)sc12`, in data set [5], the IC50 turned out to be 3.9 µM.

As to `Nc1nc2nc(SCc3cccc(Oc4ccccc4)c3)[nH]c(=O)c2s1`, in data set [5], the IC50 amounted to 0.48 µM.

Consider `CCSc1nc(O)c2sc(N)nc2n1`, for which the inhibition in data set [1] is less than 50%.

`Nc1nc2nc(SCc3ccccc3)nc(SCC(=O)O)c2s1` gave an inhibition in data set [1] of less than 50%.

In the case of `CC[C@H](CO)Nc1nc(SCc2cccc(F)c2F)nc2nc(N)sc12`, the IC50 in data set [5] came to 0.0095 µM.

Take `CCCCCSc1nc(O)c2sc(NC(C)=O)nc2n1`: the inhibition in [1] was less than 50%.

In data set [1], `COC(=O)CSc1nc(SCc2ccccc2)nc2nc(N)sc12` returned an inhibition of less than 50%.

Molecule `CCCCCSc1nc(NC2CCCC2)c2sc(N)nc2n1` yielded an inhibition in data set [1] of less than 50%.

Regarding `CCCCCSc1nc(NCCO)c2sc(N)nc2n1`, the IC50 in data set [5] was 7 µM.

Take `CC[C@@H](CO)Nc1nc(SCc2cccc(Oc3ccccc3)c2)nc2nc(N)sc12`: in data set [5], the IC50 was 1.4 µM.

For `CC(C)(CO)Nc1nc(SCc2cccc(Oc3ccccc3)c2)nc2nc(N)sc12`, the IC50 in data set [5] was determined as 0.05 µM.

Take `CC(C)(CO)Nc1nc(SCc2cccc(F)c2F)nc2nc(N)sc12`: the IC50 in [7] was 0.04 µM; in data set [5], 0.014 µM. The bioavailability in data set [9] is 15%. Further, in [8], the logD came to 3.4. The molecule also had a half-life in data set [2] of 1.2 h. The molecule further returned a clearance in data set [3] of 25 mL/min/kg. Moreover, the Vd in data set [4] turned out to be 1.9 L/kg. The fraction unbound in data set [10] was 0.016. This molecule came in with a microsomal CLint in data set [6] of 31 µL/min/mg.

For the molecule `Nc1nc2nc(SCc3cccc(F)c3F)[nH]c(=O)c2s1`, the half-life in data set [2] is 3.5 h. The molecule further registered a clearance in data set [3] of 9.5 mL/min/kg. Also, the Vd in data set [4] was determined as 0.9 L/kg. In data set [5], the IC50 was 0.27 µM. In addition, in data set [6], the microsomal CLint is 2 µL/min/mg.

Turning to `Nc1nc2nc(SCc3ccccc3)nc(SCCO)c2s1`, in [1], the inhibition is less than 50%.

As to `Nc1nc2nc(SCc3cccc(Oc4ccccc4)c3)nc(Cl)c2s1`, in data set [1], the inhibition was less than 50%.

In [1], `CCCCCSc1nc(O)c2sc(NC)nc2n1` returned an inhibition of less than 50%.
